Screens deposited in PubChem by several laboratories.
Shown are actives, neighbours in structure and some others; about 1.6% of the full set was active somewhere.
A1 inh: caspase 3/7 activation in MEF A1-2A-BIM cells, primary screen, A1 inhibitor project, cell-based, luminescence, HTS. Caspase-Glo 3/7 luminescence, 3 h; percent of clofoctol response, vehicle zero. caspase activation, % (concentration not given with the values). hit rate 0.066% among 330,000. AID 2462, 2010;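 active means over half of replicate activation scores above 10%, or exactly half above 10 with the replicate mean above 10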
Vif inh: HIV Vif self-association inhibitors, primary screen, imaging, HEK293T, single point; AID 602346, 2012; inhibition, % at 7.49 µM; HEK293T cells, Vif self-association by quenched fluorescence, 24 h; hit rate 0.35% among 340,000; in the data active means inhibition above about 50%, passing the limit was not always enough
H9c2 TAG inh: inhibitors of triacylglycerol accumulation, primary screen, cell-based, uHTS, fluorescence, H9c2 | H9c2 cells, Nile Red lipid (TAG) fluorescence; cells loaded with 200 µM oleic acid | inhibition, % at 12.5 µM | hit rate 0.66% among 230,000 | AID 651582, 2012;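 active means pattern-corrected inhibition of lipid staining of at least 50% with the nuclear-stain viability signal not falling by more than 50%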;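 further: 0% = DMSO wells and 100% = triacsin C control wells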
SR-BI DiI inh: inhibitors of SR-BI mediated HDL lipid uptake, primary screen, ldlA[mSR-BI] cells, fluorescence, single point | hit rate 0.96% among 320,000 | ldlA[mSR-BI] CHO cells, DiI-HDL uptake fluorescence, 3 h | Scavenger receptor class B member 1 (Mus musculus), Q61009 | inhibition, % at 12.5 µM;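 active means mean replicate inhibition of at least 70% and a set share of replicates each scoring 70 or more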;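 further: 0% = median of neutral control wells and 100% = median of positive control wells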
Target sequence (Q61009 whole entry, looked up): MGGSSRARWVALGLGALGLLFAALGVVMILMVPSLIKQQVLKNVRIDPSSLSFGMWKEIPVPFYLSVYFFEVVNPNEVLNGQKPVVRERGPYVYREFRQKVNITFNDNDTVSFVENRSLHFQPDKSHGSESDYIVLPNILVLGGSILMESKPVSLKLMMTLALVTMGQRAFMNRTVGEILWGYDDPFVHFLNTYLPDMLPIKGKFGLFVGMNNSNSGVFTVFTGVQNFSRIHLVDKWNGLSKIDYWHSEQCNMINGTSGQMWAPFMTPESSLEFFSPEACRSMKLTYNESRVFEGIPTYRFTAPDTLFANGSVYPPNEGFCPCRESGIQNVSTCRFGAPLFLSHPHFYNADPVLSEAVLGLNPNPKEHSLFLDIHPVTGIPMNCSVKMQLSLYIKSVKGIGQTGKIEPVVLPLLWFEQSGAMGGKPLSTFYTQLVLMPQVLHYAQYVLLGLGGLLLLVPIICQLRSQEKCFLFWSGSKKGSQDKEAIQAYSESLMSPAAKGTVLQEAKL
SR-BI DiI-HDL act: activators of SR-BI mediated DiI-HDL uptake, primary screen, ldlA[mSR-BI] CHO cells, DiI fluorescence. hit rate 0.096% among 320,000. 3 h; 100 = double the neutral-control signal. AID 504775, 2011. activation, % at 12.5 µM;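 active means mean replicate activation of at least 60% and every replicate at or above 60%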;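 further: 0% = median plate neutral-control signal and 100% = twice that signal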
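Test system: SR-BI-overexpressing, LDLR-lacking CHO cells. Measured by: DiI fluorescence, bottom read. Medium: Ham's F12 with 0.5% BSA, HEPES 25 mM, pH 7.4. Timing: 3 h uptake period with compound, 37 °C.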
* marks the source's active call; other numbers are inactive results.

`COc1ccc(CCNC(=O)c2c(C)nn(-c3ccccc3)c2Cl)cc1OC` gave A1 inh -1 and Vif inh 16.
`COC(=O)c1ccc(C(=O)Nc2nc3cc(N)c(C)cc3s2)cc1` gave A1 inh 0, Vif inh 6, SR-BI DiI inh 81* and SR-BI DiI-HDL act -81.
For Nc1c2ccccc2nc2ccccc12 the results were A1 inh 1, Vif inh -7, H9c2 TAG inh 54*, SR-BI DiI inh -7 and SR-BI DiI-HDL act 7.
C/C(=N/NC(=O)c1ccncc1)c1ccc(NC(=O)c2ccccc2)cc1 was read as A1 inh -1, Vif inh -17, SR-BI DiI inh 9 and SR-BI DiI-HDL act -9.
`O=C(CSc1ccc(-c2cccc([N+](=O)[O-])c2)nn1)N1CCCCCC1` gave A1 inh 0, Vif inh -4, H9c2 TAG inh -10, SR-BI DiI inh 21 and SR-BI DiI-HDL act -21.
COc1cc(C(=O)Nc2ccc(NC(=O)c3ccccc3)nc2)cc(OC)c1OC was read as A1 inh 0, Vif inh 10, SR-BI DiI inh 54 and SR-BI DiI-HDL act -54.
Screening CCCCCc1cc(=O)oc2c(C(CCN3CCCCC3)c3cc(OC)c(OC)c(OC)c3)c(OC)cc(OC)c12 (configuration not stated) returned A1 inh 1, Vif inh -9, H9c2 TAG inh 80*, SR-BI DiI inh -62 and SR-BI DiI-HDL act 62*.
For COc1ccc2oc(=N)c(C(=O)Nc3ccccc3)cc2c1 the results were A1 inh -2, Vif inh -1, H9c2 TAG inh 4, SR-BI DiI inh 60 and SR-BI DiI-HDL act -60.
For O=C(COc1ccccc1F)Nc1ccc2c(c1)CCC2 the results were A1 inh 1, Vif inh -1, H9c2 TAG inh -14, SR-BI DiI inh 7 and SR-BI DiI-HDL act -7.
For Cc1cc(C)c(S(=O)(=O)Nc2ccc3c4c(cccc24)CC3)c(C)c1 the results were A1 inh 0, Vif inh 57*, H9c2 TAG inh 58*, SR-BI DiI inh 31 and SR-BI DiI-HDL act -31.
Screening OCCOCCN1CCN(C2=Nc3ccccc3Sc3ccccc32)CC1 returned A1 inh 0, Vif inh inconclusive, H9c2 TAG inh -30, SR-BI DiI inh -12 and SR-BI DiI-HDL act 12.
For Cc1nn(-c2ccccc2)c(N2CCCC2)c1/C=N/NC(=O)c1cccc(S(=O)(=O)Nc2ccc(Cl)cc2)c1 the results were A1 inh 1, Vif inh -4, SR-BI DiI inh 77* and SR-BI DiI-HDL act -77.
For COc1ccc(Oc2ccccc2/C=C/C(=O)O)cc1 the results were A1 inh 0, Vif inh 16, H9c2 TAG inh 2, SR-BI DiI inh inactive and SR-BI DiI-HDL act 536*.
Screening C#CCN(C[C@H]1[C@H](OC(=O)NCc2ccccc2)[C@H](OC(=O)NCc2ccccc2)C[C@@H](C(=O)OC)[C@H]1C(=O)OC)S(=O)(=O)c1ccc(C)cc1 returned Vif inh 2 and H9c2 TAG inh 49.
For COc1ccc(C(=O)/C=C/C(=O)N(CC(=O)NC2CCCCC2)Cc2cccs2)c(O)c1 the results were A1 inh 26*, Vif inh 7, H9c2 TAG inh -9, SR-BI DiI inh 25 and SR-BI DiI-HDL act -25.
For CCCOC(=O)c1ccc(-c2ccc(C=O)o2)cc1 the results were A1 inh 0, Vif inh 13, SR-BI DiI inh -2 and SR-BI DiI-HDL act 2.
For COC(=O)c1ccc2c(c1)C(=O)/C(=C/c1ccc(C)cc1)O2 the results were A1 inh 1, Vif inh -6, SR-BI DiI inh 6 and SR-BI DiI-HDL act -6.
Screening NS(=O)(=O)c1ccc(CNC(=O)c2ccc(NS(=O)(=O)c3ccc4[nH]c(=O)[nH]c4c3)cc2)cc1 returned A1 inh 0, Vif inh 16, H9c2 TAG inh 5, SR-BI DiI inh -7 and SR-BI DiI-HDL act 7.
O=C(CCc1nnc2ccc(NCc3ccccc3)nn12)NC1CCCCC1 was read as A1 inh 1, Vif inh 15, SR-BI DiI inh 7 and SR-BI DiI-HDL act -7.
COc1ccc(C(C#N)N2N=C(C)CC2c2ccccc2)cc1OC (configuration not stated) was read as A1 inh -1, Vif inh 54*, H9c2 TAG inh 5, SR-BI DiI inh 8 and SR-BI DiI-HDL act -8.
CCN1/C(=C/C=C/C=C/c2sc3ccccc3[n+]2CC)Sc2ccccc21 was read as A1 inh -1.
Screening Nc1ccc(C(=O)Nc2ccc(Nc3ccncc3)cc2)c([N+](=O)[O-])c1 returned Vif inh 15 and H9c2 TAG inh -4.
O=C(Nc1ccccc1)c1cn(CCBr)cn1 was read as A1 inh -5, Vif inh 2, H9c2 TAG inh 4, SR-BI DiI inh -25 and SR-BI DiI-HDL act 25.
CC(CNC(=O)c1ccc(OC2CCN(Cc3ccccn3)CC2)cc1)c1ccccc1 (configuration not stated) was read as A1 inh 2, Vif inh -9, H9c2 TAG inh 0, SR-BI DiI inh 37 and SR-BI DiI-HDL act -37.
`COc1ccc(CN2CCc3ccc(NC(=O)CCc4ccccc4OC)cc3C2)c(O)c1` gave A1 inh 0, Vif inh -13, SR-BI DiI inh 72* and SR-BI DiI-HDL act -72.
Screening COc1ccc2oc(/C=C/N(C)C)c(C(=O)c3ccc(Cl)cc3)c2c1 returned A1 inh 1, Vif inh 4, SR-BI DiI inh 78* and SR-BI DiI-HDL act -78.
`COc1cccc(NC(=O)c2cc(-c3ccc(C)o3)nc3ccccc23)c1` gave A1 inh 0, Vif inh 0, H9c2 TAG inh 6, SR-BI DiI inh 77* and SR-BI DiI-HDL act -77.
Screening CON(C)C(=O)/C=C/CCCCNC(=O)OC(C)(C)C returned Vif inh 0, H9c2 TAG inh -7, SR-BI DiI inh -63 and SR-BI DiI-HDL act 63*.
Screening CC(C)Oc1ccccc1/C=N/n1nnnc1N returned A1 inh 0, Vif inh -4, H9c2 TAG inh 1, SR-BI DiI inh 12 and SR-BI DiI-HDL act -12.
Cc1cc(/C=N/NC(=O)c2cccc([N+](=O)[O-])c2)c(C)n1-c1ccccc1 was read as A1 inh -1, Vif inh -3, H9c2 TAG inh -9, SR-BI DiI inh 80* and SR-BI DiI-HDL act -80.
For Cc1cc(C(=O)CSc2nnc(N)s2)c(C)n1CCc1ccc(F)cc1 the results were A1 inh -1, Vif inh -15, H9c2 TAG inh 3, SR-BI DiI inh 62 and SR-BI DiI-HDL act -62.
